ChEMBL document CHEMBL1148788 (J Med Chem, 2007)
Where “and” joins values, the source holds several entries; their conditions need not be identical. Equal values may be shown once. Calls of active or inactive are those of the source. The calls are words filed in the database; no cut-off is given here.

Columns and labels:
[1] = target: Neuronal acetylcholine receptor; alpha3/beta4 (Rattus norvegicus, UniProt P04757+P12392); test: Displacement of [3H]epibatidine from recombinant rat alpha-3-beta-4 nAChr in HEK293 cell line; type: cell-based
[2] = target: T1, 5-hydroxytryptamine receptor 3A (Homo sapiens, UniProt P46098); test: Displacement of [3H]GR65630 from human 5HT3A receptor in HEK293 cells; type: cell-based
T1 sequence (P46098 whole entry): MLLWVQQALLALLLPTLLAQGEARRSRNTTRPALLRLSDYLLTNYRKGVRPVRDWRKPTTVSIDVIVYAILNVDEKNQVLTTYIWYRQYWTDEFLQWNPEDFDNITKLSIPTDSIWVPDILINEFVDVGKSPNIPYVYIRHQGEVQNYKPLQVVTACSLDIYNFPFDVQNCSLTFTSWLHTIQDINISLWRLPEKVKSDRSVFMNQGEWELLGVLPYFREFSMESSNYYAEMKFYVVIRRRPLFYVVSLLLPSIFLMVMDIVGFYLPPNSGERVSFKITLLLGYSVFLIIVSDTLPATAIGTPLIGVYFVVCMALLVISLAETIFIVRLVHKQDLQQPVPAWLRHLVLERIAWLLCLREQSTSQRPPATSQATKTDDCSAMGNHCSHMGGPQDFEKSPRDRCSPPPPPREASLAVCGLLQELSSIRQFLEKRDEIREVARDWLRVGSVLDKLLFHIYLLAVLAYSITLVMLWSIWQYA

[3] = target: T2, Neuronal acetylcholine receptor subunit alpha-7 (Homo sapiens, UniProt P36544); test: Antagonist activity at human alpha-7 nAChR in tsA201 cells coexpressed with Ric3 by FMP assay; type: functional, cell-based
Target sequence in this assay (P36544 whole entry): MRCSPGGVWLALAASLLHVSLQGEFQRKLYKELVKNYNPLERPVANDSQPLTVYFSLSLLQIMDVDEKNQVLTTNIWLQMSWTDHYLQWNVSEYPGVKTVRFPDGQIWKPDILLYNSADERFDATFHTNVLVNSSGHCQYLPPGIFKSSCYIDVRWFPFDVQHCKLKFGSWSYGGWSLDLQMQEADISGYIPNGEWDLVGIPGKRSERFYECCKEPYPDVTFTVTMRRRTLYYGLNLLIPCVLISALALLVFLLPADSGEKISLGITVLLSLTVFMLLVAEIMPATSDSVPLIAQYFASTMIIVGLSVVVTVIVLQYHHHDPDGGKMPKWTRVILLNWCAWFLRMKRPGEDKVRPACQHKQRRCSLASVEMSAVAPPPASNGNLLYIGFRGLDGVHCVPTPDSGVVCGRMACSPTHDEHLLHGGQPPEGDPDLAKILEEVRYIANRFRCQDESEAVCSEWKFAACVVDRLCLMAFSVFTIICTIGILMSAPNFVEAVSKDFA

[4] = target: T1, 5-hydroxytryptamine receptor 3A; test: Antagonist activity at human 5HT3A receptor expressed in HEK293 cells by FMP assay; type: functional, cell-based
[5] = target: T2, Neuronal acetylcholine receptor subunit alpha-7; test: Displacement of [3H]methyllycaconitine from chimeric alpha7nAChR/5HT3A in tsA201 cells; type: cell-based
Target sequence in this assay (P36544 23-502 limits assumed): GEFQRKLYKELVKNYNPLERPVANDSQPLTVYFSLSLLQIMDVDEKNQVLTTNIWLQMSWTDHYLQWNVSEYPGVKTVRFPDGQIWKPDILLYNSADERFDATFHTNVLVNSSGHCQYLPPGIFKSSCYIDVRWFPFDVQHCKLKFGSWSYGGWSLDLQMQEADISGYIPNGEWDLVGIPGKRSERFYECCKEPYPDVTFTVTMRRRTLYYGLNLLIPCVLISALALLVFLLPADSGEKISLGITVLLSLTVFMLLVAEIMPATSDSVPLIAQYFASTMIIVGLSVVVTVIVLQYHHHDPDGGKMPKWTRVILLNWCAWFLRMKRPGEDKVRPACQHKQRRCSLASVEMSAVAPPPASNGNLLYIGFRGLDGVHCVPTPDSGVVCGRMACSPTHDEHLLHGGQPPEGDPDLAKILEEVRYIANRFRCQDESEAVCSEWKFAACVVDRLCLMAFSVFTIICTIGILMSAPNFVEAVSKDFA

[6] = Displacement of [3H]methyllycaconitine from chimeric alpha7nAChR K145A mutant/5HT3A receptor in tsA201 cells; type: cell-based, Homo sapiens
Outline: (§1)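 tsA-201 cells transiently transfected with 4 µg WT or mutant α7/5-HT3A chimera and assayed 2 days later. Membranes washed twice at 50000g in 50 mM Tris-HCl pH 7.2. Incubated with 0.5 nM [3H]MLA and compound for 2.5 h at room temperature with shaking; nonspecific binding with 5 mM (S)-nicotine. PEI-soaked GF/C filtration, scintillation counting. Ki derived; duplicate, 3–7 experiments.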

tsA201 [7] = test: Displacement of [3H]methyllycaconitine from chimeric alpha-7nAChR W149A mutant/5HT3A receptor in tsA201 cells; type: cell-based; details: Homo sapiens; outline: as §1
tsA201 [8] = test: Displacement of [3H]methyllycaconitine from chimeric alpha-7nAChR Y188A mutant/5-HT3A receptor in tsA201 cells; type: cell-based; details: Homo sapiens; outline: as §1
[9] = Displacement of [3H]methyllycaconitine from chimeric alpha-7nAChR Y195F mutant/5HT3A receptor in tsA201 cells; type: cell-based, Homo sapiens; outline: as §1
[10] = target: T2, Neuronal acetylcholine receptor subunit alpha-7
Target sequence in this assay (P36544 whole entry): as the sequence (P36544 whole entry) above

Chain of Neuronal acetylcholine receptor; alpha3/beta4 (P04757 whole entry): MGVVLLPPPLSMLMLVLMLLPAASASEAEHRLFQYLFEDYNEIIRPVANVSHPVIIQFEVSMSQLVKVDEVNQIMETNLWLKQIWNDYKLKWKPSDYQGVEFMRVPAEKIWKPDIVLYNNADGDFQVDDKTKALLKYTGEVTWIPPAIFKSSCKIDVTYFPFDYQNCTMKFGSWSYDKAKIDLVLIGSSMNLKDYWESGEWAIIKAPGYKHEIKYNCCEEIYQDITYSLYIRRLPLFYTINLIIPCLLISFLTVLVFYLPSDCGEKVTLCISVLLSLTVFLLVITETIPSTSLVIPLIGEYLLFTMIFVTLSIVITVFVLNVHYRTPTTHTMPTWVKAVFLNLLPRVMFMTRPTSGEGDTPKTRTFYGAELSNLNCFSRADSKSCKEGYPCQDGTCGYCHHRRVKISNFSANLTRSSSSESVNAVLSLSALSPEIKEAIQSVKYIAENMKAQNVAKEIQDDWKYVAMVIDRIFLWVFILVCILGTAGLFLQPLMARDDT
Chain of Neuronal acetylcholine receptor; alpha3/beta4 (P12392 whole entry): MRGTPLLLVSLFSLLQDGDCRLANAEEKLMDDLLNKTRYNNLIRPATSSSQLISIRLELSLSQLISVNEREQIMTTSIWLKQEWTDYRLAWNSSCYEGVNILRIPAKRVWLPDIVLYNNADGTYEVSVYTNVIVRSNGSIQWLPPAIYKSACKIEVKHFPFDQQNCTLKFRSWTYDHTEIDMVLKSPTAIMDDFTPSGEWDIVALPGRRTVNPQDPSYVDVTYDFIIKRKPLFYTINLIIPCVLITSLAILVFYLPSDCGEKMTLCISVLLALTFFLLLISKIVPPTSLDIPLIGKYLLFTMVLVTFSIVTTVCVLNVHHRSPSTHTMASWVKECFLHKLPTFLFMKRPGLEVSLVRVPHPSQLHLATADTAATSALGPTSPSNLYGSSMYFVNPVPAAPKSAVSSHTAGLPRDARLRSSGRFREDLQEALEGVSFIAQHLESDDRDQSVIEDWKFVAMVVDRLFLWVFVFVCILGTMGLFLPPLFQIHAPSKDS

Q: With O=[N+]([O-])c1ccc(C[N+]23CC[C@@H]4[C@@H]5[C@@H]6[C@@H](OCC=C(C2)[C@@H]6C[C@@H]43)N2c3ccccc3[C@@]34CC[N+]6(Cc7ccc([N+](=O)[O-])cc7)CC7=CCO[C@H]([C@@H]([C@H]23)[C@H]7C[C@@H]46)N5c2ccccc2)cc1.[Br-].[Br-] (stereo partly specified) as the compound, how does the Ki [1] read?
A: Its Ki is greater than 100000 nM.

Q: What about the pKi ([1]; hek293) of the same compound?
A: The pKi was less than 4.

Q: What about the Ki [2] of the same compound?
A: Its Ki is 23000 nM.

Q: And the IC50 ([3]; read-out: IC50)?
A: The IC50 was 370 nM.

Q: And the IC50 ([3]; read-out: pIC50 (converted))?
A: Its IC50 is 372 nM.

Q: What about the pIC50 ([4]; hek293) of the same compound?
A: The pIC50 was less than 4.

Q: What about the IC50 ([4]; read-out: IC50) of the same compound?
A: Its IC50 is greater than 100000 nM.

Q: What about the Ki [5] of the same compound?
A: The Ki was 18 nM.

Q: What about the pKi [5] of the same compound?
A: The pKi was 7.74.

Q: What about the Ki [6] of the same compound?
A: The Ki was 28 nM.

Q: What about the pKi [6] of the same compound?
A: The pKi was 7.56.

Q: What about the Activity (tsA201 [7]) of the same compound?
A: Its Activity is “inactive”.

Q: What about the Activity (tsA201 [8]) of the same compound?
A: The Activity was “inactive”.

Q: What about the Ki [9] of the same compound?
A: The Ki was 50 nM.

Q: And the pKi [9]?
A: Its pKi is 7.3.

Q: And the IC50 [10]?
A: Its IC50 is 360 nM and 363 nM.
